Laboratory results: EPA's CvTdb concentration-time database

Key:
Rat [1] = assay: concentration in liver after dosing; settings: 2 h; dosed: Bis 2-Chloroethoxy Methane; 20 mg/kg; iv; Male; F344
Rat [2] = assay: concentration in liver after dosing; settings: 3 h; dosed: Bis 2-Chloroethoxy Methane; 20 mg/kg; iv; Male; F344
Rat [3] = assay: concentration in thymus after dosing; settings: 7 h; dosed: Bis 2-Chloroethoxy Methane; 20 mg/kg; iv; Male; F344
Rat [4] = assay: concentration in thymus after dosing; settings: 40 min; dosed: Bis 2-Chloroethoxy Methane; 20 mg/kg; iv; Female; F344
Rat [5] = assay: concentration in plasma after dosing; settings: 20 min; dosed: Bis 2-Chloroethoxy Methane; 20 mg/kg; iv; Female; F344
Rat [6] = assay: concentration in plasma after dosing; settings: dosed: Bis 2-Chloroethoxy Methane, 40 mg/kg, iv, Male, Harlan Sprague Dawley
Rat [7] = assay: concentration in liver after dosing; settings: 12 h; dosed: Fluorotelomer alcohol 8+2; 24 mg/kg; oral; Male; Harlan Sprague Dawley
Rat [8] = assay: concentration in liver after dosing; settings: 6 h; dosed: Fluorotelomer alcohol 8+2; 80 mg/kg; oral; Female; Harlan Sprague Dawley
Rat [9] = assay: concentration in liver after dosing; settings: 12 h; dosed: Fluorotelomer alcohol 8+2; 24 mg/kg; oral; Male; Harlan Sprague Dawley; remark: listed apart in the source
Rat [10] = assay: concentration in plasma after dosing; settings: 5 min; dosed: Fluorotelomer alcohol 8+2; 12 mg/kg; iv; Male; F344
Rat [11] = assay: concentration in plasma after dosing; settings: 5 h; dosed: Di-n-butyl phthalate; 20 mg/kg; iv; Male; Sprague-Dawley
Rat [12] = assay: concentration in plasma after dosing; settings: 4 h; dosed: Di-n-butyl phthalate; 100 mg/kg; oral; Male; Sprague-Dawley
Rat [13] = assay: concentration in plasma after dosing; settings: 5 min; dosed: Di-n-butyl phthalate; 50 mg/kg; oral; Male; Sprague-Dawley
Rat [14] = assay: concentration in brain after dosing; settings: 1848 h; dosed: Perfluorodecanoic acid; 10 mg/kg; oral; Male; Harlan Sprague Dawley
Rat [15] = assay: concentration in plasma after dosing; settings: dosed: Perfluorodecanoic acid, 2 mg/kg, iv, Male, F344
Rat [16] = assay: concentration in plasma after dosing; settings: dosed: Perfluorodecanoic acid, 2 mg/kg, iv, Male, F344; remark: listed apart in the source
Rat [17] = assay: concentration in kidney after dosing; settings: 1 h; dosed: Perfluorodecanoic acid; 10 mg/kg; oral; Female; Harlan Sprague Dawley
Rat [18] = assay: concentration in liver after dosing; settings: 40 min; dosed: Thiodiglycolic Acid; 20 mg/kg; iv; Male; Harlan Sprague Dawley
Rat [19] = assay: concentration in liver after dosing; settings: 5.333 h; dosed: Thiodiglycolic Acid; 20 mg/kg; iv; Female; Harlan Sprague Dawley
Rat [20] = assay: concentration in liver after dosing; settings: 10 min; dosed: Thiodiglycolic Acid; 20 mg/kg; iv; Female; Harlan Sprague Dawley
Rat [21] = assay: concentration in liver after dosing; settings: 20 min; dosed: Thiodiglycolic Acid; 20 mg/kg; iv; Female; F344
Rat [22] = assay: concentration in liver after dosing; settings: 20 min; dosed: Thiodiglycolic Acid; 20 mg/kg; iv; Female; Harlan Sprague Dawley
Rat [23] = assay: concentration in thymus after dosing; settings: 40 min; dosed: Thiodiglycolic Acid; 20 mg/kg; iv; Female; Harlan Sprague Dawley
Rat [24] = assay: concentration in plasma after dosing; settings: 20 min; dosed: Thiodiglycolic Acid; 20 mg/kg; iv; Female; Harlan Sprague Dawley
Rat [25] = assay: concentration in plasma after dosing; settings: 2 h; dosed: Thiodiglycolic Acid; 20 mg/kg; iv; Male; Harlan Sprague Dawley
Rat [26] = assay: concentration in plasma after dosing; settings: 3 h; dosed: Thiodiglycolic Acid; 20 mg/kg; iv; Male; Harlan Sprague Dawley
Rat [27] = assay: concentration in thymus after dosing; settings: 1 h; dosed: Thiodiglycolic Acid; 20 mg/kg; iv; Female; Harlan Sprague Dawley
Rat [28] = assay: concentration in plasma after dosing; settings: 20 min; dosed: dichloroacetic acid; 10 mg/kg; oral; Male; Harlan Sprague Dawley
Rat [29] = assay: concentration in plasma after dosing; settings: 0.25 h; dosed: dichloroacetic acid; 10 mg/kg; oral; Male; Harlan Sprague Dawley
Rat [30] = assay: concentration in plasma after dosing; settings: dosed: dichloroacetic acid, 100 mg/kg, oral, Male, F344
Rat [31] = assay: concentration in plasma after dosing; settings: dosed: dichloroacetic acid, 10 mg/kg, oral, Male, Harlan Sprague Dawley
human [32] = assay: concentration in plasma after dosing; negative times count back from the end of exposure; settings: dosed: trichloroethylene, 100 ppm, inhalation, duration: 4 hr, person, during exposure
Summary of the method: (§1)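 Concentration-versus-time or amount-versus-time points were compiled from published in vivo toxicokinetic studies and from two structured collections. The studies were found by PubMed searching, classifier screening and manual review. Points were mostly digitised from plot screenshots with WebPlotDigitizer, otherwise copied from tables, and kept in the reported units. Dose, route, subject details and medium were curated by hand from each paper, and sampling and analytical methods follow each source and were often unreported.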

human [33] = assay: as above; settings: dosed: trichloroethylene, 100 ppm, inhalation, duration: 4 hr, person
Summary of the method: as §1

`ClCCOCOCCCl` [Bis 2-Chloroethoxy Methane] showed a concentration in liver (Rat [1]) of 564 ng/g, a concentration in liver (Rat [2]) of 104 ng/g and a concentration in thymus (Rat [3]) of 17 ng/g. It also gave a concentration in thymus (Rat [4]) of 4150 ng/g, a concentration in plasma (Rat [5]) of 3.81 µg/mL and a concentration in plasma (Rat [6]; 1 h) of 4.83 µg/mL. The concentration in plasma (Rat [6]; 9.667 h) was 0.0154 µg/mL.

Work on `OCCC(F)(F)C(F)(F)C(F)(F)C(F)(F)C(F)(F)C(F)(F)C(F)(F)C(F)(F)F` [Fluorotelomer alcohol 8+2] yielded a concentration in liver (Rat [7]) of 968 ng/g, a concentration in liver (Rat [8]) of 2020 ng/g and a concentration in liver (Rat [9]) of 719 ng/g. For the same compound, the concentration in plasma (Rat [10]) was 3.8 µg/mL.

`CCCCOC(=O)c1ccccc1C(=O)O` [Mono-n-butyl phthalate] was tested, and the concentration in plasma (Rat [11]) was 1.03 µg/mL, the concentration in plasma (Rat [12]) was 10.2 µg/mL and the concentration in plasma (Rat [13]) was 2.4 µg/mL.

For `O=C(O)C(F)(F)C(F)(F)C(F)(F)C(F)(F)C(F)(F)C(F)(F)C(F)(F)C(F)(F)C(F)(F)F` [Perfluorodecanoic acid], the concentration in brain (Rat [14]) was 644 ng/g, the concentration in plasma (Rat [15]; 24 h) was 5.55 µg/mL and the concentration in plasma (Rat [15]; 1848 h) was 0.488 µg/mL. The concentration in plasma (Rat [16]; 6 h) was 5.76 µg/mL, the concentration in plasma (Rat [16]; 864 h) was 0.777 µg/mL and the concentration in kidney (Rat [17]) was 20600 ng/g.

With `O=C(O)CSCC(=O)O` [Thiodiglycolic Acid] the concentration in liver (Rat [18]) was 183000 ng/g, the concentration in liver (Rat [19]) was 2510 ng/g and the concentration in liver (Rat [20]) was 10200 ng/g. The concentration in liver (Rat [21]) was 174000 ng/g, the concentration in liver (Rat [22]) was 47100 ng/g and the concentration in thymus (Rat [23]) was 3420 ng/g. For the same compound, the concentration in plasma (Rat [24]) was 11.7 µg/mL, the concentration in plasma (Rat [25]) was 0.934 µg/mL and the concentration in plasma (Rat [26]) was 0.696 µg/mL. It also gave a concentration in thymus (Rat [27]) of 2580 ng/g.

In the case of `O=C(O)C(Cl)Cl` [dichloroacetic acid], the concentration in plasma (Rat [28]) is reported as 0.291 µg/mL, the concentration in plasma (Rat [29]) is reported as 0.72 µg/mL and the concentration in plasma (Rat [30]; 0.25 h) is reported as 13.3 µg/mL. For the same compound, the concentration in plasma (Rat [30]; 6 h) was 32.8 µg/mL, the concentration in plasma (Rat [31]; 10 min) was 0.862 µg/mL and the concentration in plasma (Rat [31]; 50 min) was 0.167 µg/mL. The concentration in plasma (human [32]; -1 h) was 0.005 µg/mL, the concentration in plasma (human [32]; -2 h) was 0.004 µg/mL and the concentration in plasma (human [32]; -3 h) was 0.005 µg/mL. It also gave a concentration in plasma (human [33]; 0 h) of 0.006 µg/mL, a concentration in plasma (human [33]; 0.25 h) of 0.009 µg/mL and a concentration in plasma (human [33]; 0.5 h) of 0.013 µg/mL. The concentration in plasma (human [33]; 1 h) was 0.012 µg/mL, the concentration in plasma (human [33]; 2 h) was 0.011 µg/mL and the concentration in plasma (human [33]; 4 h) was 0.005 µg/mL. It also gave a concentration in plasma (human [33]; 8 h) of 0.005 µg/mL, a concentration in plasma (human [33]; 12 h) of 0.004 µg/mL and a concentration in plasma (human [33]; 14 h) of 0.004 µg/mL. It also gave a concentration in plasma (human [33]; 18 h) of 0.005 µg/mL, a concentration in plasma (human [33]; 41 h) of 0.006 µg/mL and a concentration in plasma (human [33]; 65 h) of 0.004 µg/mL. For the same compound, the concentration in plasma (human [33]; -1 h, during exposure) was 0.007 µg/mL, the concentration in plasma (human [33]; -2 h, during exposure) was 0.007 µg/mL and the concentration in plasma (human [33]; -3 h, during exposure) was 0.008 µg/mL. It also gave a concentration in plasma (human [33]; -3.48 h, during exposure) of 0.08 µg/mL.
